From PubChem BioAssay
An excerpt weighted towards active compounds, which were near 1.7% of everything screened.
IDE inh: human IDE inhibitors in live cells, primary screen, fluorescence polarization, HEK cells, FAbetaB substrate | Insulin-degrading enzyme (Homo sapiens), P14735 | FAbetaB cleavage | inhibition, % at 5.59 µM | 320,000 compounds, 0.41% hits | AID 434962, 2010;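 active = percent inhibition above the average of all tested compounds plus 3 SD, set per screening campaign, cut at about 16% in these data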;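 note: IDE supplied by intact live HEK cells; FP after avidin binding of uncleaved biotin substrate so inhibition keeps polarization high; 0% = DMSO wells and 100% = 60 µM reference IDE inhibitor Ii1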
TPT1 inhibitor: Candida albicans TPT1 enzyme inhibitors, primary screen, biochemical, fluorescence polarization | tRNA 2'-phosphotransferase TPT1 (Candida albicans SC5314) | recombinant caTPT1, FP RNA substrate dephosphorylation | inhibition, % at 5 µM | 300,000 compounds, 0.81% hits;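 active = inhibition above the mean of all tested compounds plus 3 SD, set per screening campaign, cut at about 24% in these data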;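 note: plate controls were DMSO alone for no effect and ferristatin control at 100 nM for full effect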
HNF4A DNA FP: change in binding of human HNF4A to DNA, primary screen, biochemical, fluorescence polarization, FITC-DNA; AID 1224865, 2016; 1 h; Hepatocyte nuclear factor 4-alpha (Homo sapiens), P41235; 360,000 compounds, 0.3% hits; activity change, % at 10 µM; in the data active = activity change above about 30%, passing the limit was not always enough
Rpn11 block: Rpn11 (PSMD14) deubiquitinase inhibitors, primary screen, biochemical, fluorescence polarization, uHTS. human 26S proteasome, Ub4-pepOG fluorescence polarization; 20S core pre-blocked with epoxomicin. 360,000 compounds, 0.59% hits. calls only at 20 µM. 26S proteasome non-ATPase regulatory subunit 14 (Homo sapiens), O00487;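 active = inhibition at 20 µM, scaled to each plate's controls, above about 33%, limit read from the data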
IDE act: human IDE activators in live cells, primary screen, fluorescence polarization, HEK cells, FAbeta-B substrate; AID 493087, 2011; activation, % at 5.96 µM; 340,000 compounds, 0.073% hits; Insulin-degrading enzyme (Homo sapiens), P14735; FAbeta-B cleavage; 0% vehicle, 100% cell-free pure enzyme wells;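 active = activation above the mean of all tested compounds plus 3 SD, set per screening campaign, cut at about 17% in these data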
CSN inh: inhibitors of CSN-mediated cullin deneddylation, primary screen, biochemical, fluorescence polarization, uHTS. Purified CSN, SCF-Nedd8-OG deneddylation. inhibition, % at 12.5 µM. 360,000 compounds, 0.38% hits. AID 651999, 2013. COP9 signalosome complex subunit 5 (Homo sapiens), Q92905;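 active = pattern-corrected inhibition above about 35%, with an unprinted fluorescence ratio check between 0.5 and 1.5, limit read from the data, passing the limit was not always enough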;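 note: 0% = enzyme with substrate and 100% = substrate without enzyme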
Target sequence (Q92905 whole entry, looked up, one chain of several): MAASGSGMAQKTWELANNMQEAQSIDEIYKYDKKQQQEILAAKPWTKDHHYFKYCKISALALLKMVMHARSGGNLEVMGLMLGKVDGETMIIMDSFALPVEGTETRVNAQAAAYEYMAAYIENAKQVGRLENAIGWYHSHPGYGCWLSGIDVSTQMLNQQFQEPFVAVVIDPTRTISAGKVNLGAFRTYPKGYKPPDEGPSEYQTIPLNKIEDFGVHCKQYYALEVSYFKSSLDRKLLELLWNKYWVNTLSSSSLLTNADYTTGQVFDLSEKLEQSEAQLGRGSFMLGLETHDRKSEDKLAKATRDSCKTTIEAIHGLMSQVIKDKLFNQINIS
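Test system: purified human Csn5 enzyme expressed in HEK293T cells. Amount: 0.24 nM enzyme. Reagent: SCFSkp2-Nedd8OG substrate at 10 nM final. Schedule: 90 min incubation of compound, enzyme and substrate at room temperature. Detection: fluorescence polarization. Read-out: % inhibition of substrate cleavage by Csn5.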
Numbers without * were called inactive; i = inactive; x = no result shown; + = active, no number.

SMILES | IDE inh | TPT1 inhibitor | HNF4A DNA FP | Rpn11 block | IDE act | CSN inh
Cc1ccc(N2C(=O)NC(=O)/C(=C\c3ccc(N4CCOCC4)cc3)C2=O)cc1 | 2.3 | 12.5 | 1.3 | i | 3.3 | -8.0
CC1=NCCc2c1[nH]c1cc(O)ccc21 | -28.4 | -102.3 | -99.2 | i | 65.7* | -74.1
CCOc1cc(C=O)ccc1O | -1.1 | x | -2.6 | i | 5.5 | 0.9
O=c1[nH]c(O)c(C=Nc2ccccc2[N+](=O)[O-])c(=O)[nH]1 | 9.3 | 2.8 | x | x | x | x
Cc1ccnc(NC(=O)CCCc2ccc(N(CCCl)CCCl)cc2)n1 | x | x | 8.7 | i | 3.4 | 83.8*
O=C1NC(=O)N(c2ccccc2F)C(=O)/C1=C/c1ccc(Sc2nc3ccccc3[nH]2)o1 | 34.0* | 0.7 | 14.1 | + | -43.7 | 29.4
NC(Cc1cc(O)c(O)cc1O)C(=O)O (configuration not stated) | -5.2 | 30.5* | x | x | x | x
COc1ccc(N2C(=O)NC(=O)/C(=C/c3ccc(N4CCOCC4)cc3)C2=O)cc1 | 3.5 | 2.7 | x | x | x | x
CCCCCn1c(=O)c(C(=O)Nc2ccccc2Cl)c(O)c2ccccc21 | 0.1 | -1.8 | 1.7 | i | 6.1 | -0.3
O=C(O)c1cc[c]([Hg][Cl])cc1 | 96.2* | -2.1 | 0.7 | i | -61.3 | 1.9
COCCCNC(=O)Cn1cc(/C=C2\C(=O)NC(=O)N(c3ccccc3F)C2=O)c2ccccc21 | -3.5 | 19.9 | 57.0* | i | -3.4 | 0.3
CCC1(Oc2ccccc2)C(=O)NC(=O)NC1=O | x | x | 2.8 | i | 2.5 | -2.6
O=P(Nc1ccccc1)(Nc1ccccc1)Oc1ccc(Cl)cc1 | -1.6 | 1.1 | 3.0 | i | 5.0 | 6.8
Cc1cc(/C=C2\C(=O)NC(=O)N(c3cccc(F)c3)C2=O)c(C)n1-c1cc(C(=O)O)cc(C(=O)O)c1 | 1.5 | 10.7 | -22.0 | i | -2.8 | 13.4
O=c1c2ccccc2nc(/C=C/c2ccc3c(c2)OCO3)n1-c1cccc(O)c1 | 3.8 | -0.1 | 0.2 | i | 5.6 | -6.7
CCCCn1c(=O)c(C(=O)Nc2ccccc2C)c(O)c2ccccc21 | 2.2 | -0.5 | 39.1* | i | 3.2 | 1.9
O=S(=O)(c1cc(Cl)cc(Cl)c1)N1Cc2cc(-c3ccccc3)ccc2-n2nncc2C1 | x | x | -1.4 | i | x | -1.6
Cc1ccc(N/N=C/c2c(O)n(-c3ccccc3)c(=O)[nH]c2=O)cc1 | -1.7 | 2.9 | 0.1 | i | -2.2 | 8.7
O=c1c2ccccc2nc(/C=C/c2ccc(O)cc2)n1-c1cccc(O)c1 | 83.4* | 13.6 | 9.1 | i | -147.7 | 7.9
CCCNC(=O)c1c(N)n(CC2CCCO2)c2nc3ccccc3nc12 (configuration not stated) | 6.6 | 1.1 | -1.9 | i | 2.6 | 39.5*
CN1C2CCC1CC(OC(=O)c1ccc([N+](=O)[O-])cc1)C2 (configuration not stated) | 0.1 | -1.1 | -0.6 | i | 5.8 | 0.9
O=C1CC(=O)N(Cc2ccccc2)C(=O)N1Cc1ccccc1 | x | x | 52.3* | x | -1.4 | 36.1*
Cn1cc(C=C(C#N)C#N)c2ccccc21 | -1.5 | 1.6 | 9.9 | x | 2.0 | 36.3*
CCn1nc(-c2cccs2)nc2c(=O)n(C)c(=O)nc1-2 | x | x | 100.2* | i | 0.6 | 63.0*
COCCCn1c(N)c(C(=O)NCCC(C)C)c2nc3ccccc3nc21 | -4.9 | 2.2 | 1.9 | i | 5.3 | 36.6*
Cc1ccc(S(=O)(=O)N2Cc3cc(-c4ccccc4)ccc3-n3nncc3C2)cc1 | x | x | 47.9* | i | x | 2.0
COC(=O)C(Cc1ccc(N(CCCl)CCCl)cc1)N=Cc1ccccc1O (configuration not stated) | 5.9 | 3.2 | 0.5 | i | 0.0 | -2.2
CCOP(=O)(OCC)c1ccc(O)cc1 | 6.9 | -4.1 | -6.1 | i | 6.0 | 3.1
